Data set [1] concerns Rattus norvegicus. Put plainly: Percent swelling was measured on untreated rat paw at a dose of 12.5 mg/kg. The data set is classed as functional. Put shortly:
(§1)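 Rat adjuvant arthritis. Compound given orally once daily from first day of adjuvant treatment at 12.5-100 mg/kg. Adjuvant-untreated paw swelling measured by plethysmometer on day 15; inhibition versus control. Mean ± SEM of 6-10 animals.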

The nature of data set [2]: C6h was measured as concentration obtained after 6 hr of oral administration in air pouch exudate after oral administration to male F344 rats. Particulars: F344, rat, read-out: C6h. The data set is classed as ADME, organism-based. In a few lines: (§2)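 Male F344 rats given 50 mg/kg orally; drug measured in air-pouch exudate, with concentration at 6 h post-dose and exudate half-life derived; mean ± SEM of 5 rats.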

Data set [3] relates to Rattus norvegicus. The data set is described as follows: Percent inhibition was measured by in vivo by air pouch model on five rats by local administration at 100 uM. It is filed as functional. Put shortly:
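Rat CMC-LPS air-pouch model, 5 rats per group. Compound dissolved in 5% EtOH-RPMI 1640 with 30% heat-inactivated autologous serum, given locally to 100 μM final exudate concentration at 30 min before and just before LPS. Exudate collected 4 h after LPS; IL-1 by LAF assay against recombinant human IL-1α standard.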

Data set [4] concerns Rattus norvegicus. Put plainly: Percent inhibition was measured on untreated rat paw at a dose of 50 mg/kg. The data set is classed as functional. In a few lines: as §1
Data set [5] deals with Rattus norvegicus. The data set is described as follows: Percent inhibition was measured in vivo by air pouch model on five rats by oral administration at 200 uM. It is filed as functional. In a few lines:
(§3)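 Rat CMC-LPS air-pouch model, 5 rats per group. Compound given orally in 0.5% methyl cellulose 2 h before LPS at 200, 50 or 25 mg/kg. Exudate collected 4 h after LPS; extra- and intracellular IL-1 by LAF assay against recombinant human IL-1α standard.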

For data set [6], the system named is Rattus norvegicus. The data set is described as follows: Percent inhibition was measured in vivo by air pouch model on five rats by oral administration at 50 uM. Particulars: in the assay text read “50 mg/kg” for “50 uM”. The data set is classed as functional. Put shortly: as §3
The test system of data set [7] is Rattus norvegicus. Put plainly: Percent swelling was measured on untreated rat paw at a dose of 100 mg/kg. It is filed as functional. Put shortly:
as §1

A short description of data set [8]: Area under curve was measured from the graph obtained from concentration Vs time after oral administration to male F344 rats. It is filed as ADME, organism-based. The settings on record: F344, rat, in vivo. Put shortly: (§4)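 Plasma AUC over 0-4 h from concentration-time course after a single oral dose of 50 mg/kg to male F344 rats; mean ± SEM, 2-3 rats per compound.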

Data set [9] is filed under the species Rattus norvegicus. Put plainly: Concentration to inhibit rat macrophase […] (IL 1 Generation). The data set is classed as functional. Put shortly: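 Rat (Fisher) peritoneal macrophages elicited by i.p. 2.5% glycogen and harvested after 4 days. Adherent cells (0.5 × 10^6/well, RPMI 1640 + 1% heat-inactivated normal rat serum, 1.5 h at 37 °C) cultured 4 h with LPS 1 ng/mL ± compound. Intracellular IL-1 by LAF assay against recombinant human IL-1α standard; IC50 by least squares, mean of duplicates.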

In data set [10] the test system is Rattus norvegicus. The data set is described as follows: Percent inhibition was measured in vivo by air pouch model on five rats by oral administration at 25 uM. Particulars: in the assay text read “25 mg/kg” for “25 uM”. The data set is classed as functional. Put shortly: as §3
Data set [11] relates to Rattus norvegicus. The data set is described as follows: Percent inhibition was measured on untreated rat paw at a dose of 12.5 mg/kg. The data set is classed as functional. In a few lines:
as §1

Data set [12] deals with Rattus norvegicus. The data set is described as follows: Percent inhibition was measured on untreated rat paw at a dose of 100 mg/kg. The data set is classed as functional. In a few lines:
as §1

A short description of data set [13]: Half life was measured as time taken to reach the half of the initial dose in air pouch exudate after oral administration to male F344 rats. It is filed as ADME, organism-based. Particulars: F344, rat. Put shortly: as §2
Data set [14] deals with Rattus norvegicus. The data set is described as follows: Percent inhibition was measured on untreated rat paw at a dose of 25 mg/kg. It is filed as functional. Put shortly: as §1
Data set [15] in a line: Half life was measured as time taken to reach the half of the initial dose in the blood after oral administration to male F344 rats. It is filed as ADME, organism-based. Particulars: F344, rat. Put shortly:
(§5)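 Plasma half-life after a single oral dose of 50 mg/kg to male F344 rats; mean ± SEM, 2-3 rats per compound.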

Data set [16] concerns Rattus norvegicus. Put plainly: Percent swelling was measured on untreated rat paw at a dose of 50 mg/kg. The data set is classed as functional. Put shortly: as §1
The next data set is filed under the species Homo sapiens. Put plainly: Concentration to inhibit human monocyte in blood (IL 1 Generation). It is filed as functional. Put shortly:
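Human monocytes stimulated with LPS ± compound; IL-1 by LAF assay, quantified against a recombinant human IL-1 standard curve. IC50 by least-squares method, mean of two or more experiments.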

Data set [17] relates to Rattus norvegicus. Put plainly: Percent swelling was measured on untreated rat paw at a dose of 25 mg/kg. The data set is classed as functional. Put shortly:
as §1

Data set [18] is filed under the species Rattus norvegicus. Put plainly: Percent swelling was measured on untreated rat paw at different dosage forms. The data set is classed as functional. Put shortly: as §1
The species named for data set [19] is Rattus norvegicus. Put plainly: Percent inhibition was measured on untreated rat paw at different dosage forms. It is filed as functional. Put shortly:
as §1

The nature of data set [20]: Half life was measured as time taken to reach the half of the initial dose in the blood. It is filed as ADME, tissue-based. Put shortly:
as §5

Data set [21] in a line: Half life was measured as time taken to reach the half of the initial dose in air pouch exudate. It is filed as ADME. Put shortly: as §2
Data set [22] is described as follows: C6h was measured as concentration obtained after 6 hr of oral administration in air pouch exudate. The data set is classed as ADME. Particulars: read-out: C6h. In a few lines: as §2
Data set [23] can be described thus: Area under curve was measured from the graph obtained from concentration Vs time. It is filed as ADME. Put shortly:
as §4

Where [24] appears, read: in the assay text read “200 mg/kg” for “200 uM”.
The mark [25] stands for this setting: in the assay text read “at 200 mg/kg” for “at 200 uM”.

As a reminder, the Inhibition is the drop in the measured response relative to a control, in per cent. High values mean strong suppression, low ones little suppression. Broadly, the inhibition in vivo is the share of the control response that was lost under treatment. A higher inhibition in vivo goes with a response far below the control. One may read the AUC as concentration integrated over time. Higher therefore signals more exposure. What is called IC50 is the concentration needed to halve the response being measured. Read a high IC50 as weaker potency. For orientation: half-life means how long it takes for the measured level to halve. In the case of `CCc1cccc2c(/C=C(/C)C(=O)O)cc(OC)c(O)c12`, the Swelling is 44.1% in the data set with Rattus norvegicus [1], 26.8% in the data set on Rattus norvegicus [7], 33.8% in the data set with Rattus norvegicus [16] and 36.4% in the data set with Rattus norvegicus [17]. In addition, the concentration at 6 h in [2] was determined as 8760 ng/mL. The Inhibition with Rattus norvegicus [3] came to 94%; in the data set on Rattus norvegicus [5] (setting [24]), 91%; in the data set with Rattus norvegicus [6], 65%; with Rattus norvegicus [10], 40%. Also, the inhibition in vivo at 50 mg/kg with Rattus norvegicus [4] worked out at 38.8%. In data set [8], this compound came in with an AUC of 418 µg·h/mL. Also, the IC50 in the data set filed under Rattus norvegicus [9] was found to be 1400 nM; in the data set filed under Homo sapiens, 3000 nM. This compound had an inhibition in vivo at 12.5 mg/kg in the data set on Rattus norvegicus [11] of 20.1%. The same compound showed an inhibition in vivo at 100 mg/kg with Rattus norvegicus [12] of 51.4%. For the same compound, the results for the half-life in data set [13] and in data set [15] were 4.15 h and 1.72 h, respectively. The same compound gave an inhibition in vivo at 25 mg/kg in the data set on Rattus norvegicus [14] of 34.1%.
`COc1ccc2c(c1)c(CC(=O)O)c(C)n2C(=O)c1ccc(Cl)cc1` [INDOMETHACIN] yielded a Swelling in the data set listed under Rattus norvegicus [18] of 28.8%. Further, the Inhibition in the data set filed under Rattus norvegicus [19] is on record as 47.8%.
For the compound `CCCc1cccc2c(/C=C(\C)C(=O)O)cc(OC)c(O)c12`, the Inhibition is 91% with Rattus norvegicus [3], 67% in the data set with Rattus norvegicus [5] (setting [25]) and 4% in the data set on Rattus norvegicus [6]. In addition, the AUC in data set [8] was 60.4 µg·h/mL. The IC50 in the data set filed under Rattus norvegicus [9] and in the data set filed under Homo sapiens was 1000 nM throughout. In data set [15], the half-life is 1.07 h.
Take `CCc1cccc2c(/C=C(\C)C(=O)O)cc(OC)c(O)c12`: the values for the Inhibition in the data set with Rattus norvegicus [3] and in the data set with Rattus norvegicus [5] (setting [25]) were 85% and 36%, respectively. In addition, in data set [8], the AUC is 108 µg·h/mL. Also, the values for the IC50 in the data set filed under Rattus norvegicus [9] and in the data set filed under Homo sapiens were 2000 nM and 4800 nM, respectively. The compound further gave a half-life in [15] of 0.44 h.
As to `CCCc1cccc2c(/C=C(/C)C(=O)O)cc(OC)c(O)c12`, the Swelling in the data set on Rattus norvegicus [1] was found to be 45.8%; in the data set on Rattus norvegicus [7], 25.6%; in the data set on Rattus norvegicus [16], 29.5%; in the data set with Rattus norvegicus [17] it was 50.8%. The half-life was 1.07 h in [20] and 2.05 h in data set [21]. Moreover, the Inhibition is recorded as 87% with Rattus norvegicus [3], 86% in the data set on Rattus norvegicus [5] (setting [24]) and 33% in the data set with Rattus norvegicus [6]. The same compound had an inhibition in vivo at 50 mg/kg in the data set on Rattus norvegicus [4] of 46.6%. Also, the 50% inhibitory concentration (IC50) in the data set listed under Rattus norvegicus [9] turned out to be 1100 nM; in the data set listed under Homo sapiens it was 1000 nM. Further, 12.5 mg/kg produced 17% inhibition in vivo with Rattus norvegicus [11]. The concentration at 6 h in data set [22] came to 1940 ng/mL. Moreover, in the data set with Rattus norvegicus [12], testing at 100 mg/kg gave an inhibition in vivo of 53.6%. In the data set on Rattus norvegicus [14], this compound displayed an inhibition in vivo at 25 mg/kg of 8%. Further, in [23], the AUC turned out to be 189 µg·h/mL.

(Values after ChEMBL document CHEMBL1125193, “3-(5-Alkyl-4-hydroxy-3-methoxy-1-naphthalenyl)-2-methyl-2-propenoic acids as orally active inhibitors of IL-1 generation” (J Med Chem, 1991).)
